# ChEMBL document CHEMBL2412970, “Synthesis and anticancer activity of 2,4-disubstituted furo[3,2-b]indole derivatives” (Eur J Med Chem, 2013)
# Active and inactive are the calls of the source. No cut-off for these calls is given here.
# Key:
# A498 [1] = assay: Induction of apoptosis in human A498 cells assessed as late apoptotic cells at 0.5 uM after 48 hrs by AnnexinV/FITC-propidium iodide staining-based flow cytometry (reference value: 9.6%); format: functional
# How it was run: (§1)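 Flow cytometry with annexin V-FITC/PI double labeling of A498 cells treated for 12, 24, 36 or 48 h; untreated cells served as the 0 h control. Stained in binding buffer for 15 min at room temperature in the dark, with more binding buffer added just before analysis. Annexin V+/PI− (Q4) counted as early apoptotic and annexin V+/PI+ (Q2) as late apoptotic.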
# A498 [2] = assay: Induction of apoptosis in human A498 cells assessed as late apoptotic cells at 0.5 uM after 24 hrs by AnnexinV/FITC-propidium iodide staining-based flow cytometry (reference value: 9.6%); format: functional; how it was run: as §1
# A498 [3] = assay: Induction of apoptosis in human A498 cells assessed as early apoptotic cells at 0.5 uM after 24 hrs by AnnexinV/FITC-propidium iodide staining-based flow cytometry (reference value: 3.9%); format: functional
# A498 [4] = assay: Cytotoxicity against human A498 cells assessed as cell rounding at 0.5 uM after 24 hrs by phase contrast microscopy; format: functional, cell-based
# How it was run: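 A498 cells were plated at 5 × 10⁵ per well and exposed to 0.5 µM for 24 h. Cell rounding and shrinkage were scored by microscopy against untreated control cells.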
# DU-145 = assay: Cytotoxicity against human DU145 cells after 48 hrs by sulforhodamine B assay; format: functional; conditions: DU-145, 48 h
# UO-31 = assay: Cytotoxicity against human UO31 cells after 48 hrs by sulforhodamine B assay; format: functional; conditions: UO-31, 48 h
# RXF 393 = assay: Cytotoxicity against human RXF393 cells after 48 hrs by sulforhodamine B assay; format: functional; conditions: RXF 393, 48 h
# 786-0 = assay: Cytotoxicity against human 786-0 cells after 48 hrs by sulforhodamine B assay; format: functional; conditions: 786-0, 48 h
# OVCAR-5 = assay: Cytotoxicity against human OVCAR5 cells after 48 hrs by sulforhodamine B assay; format: functional; conditions: OVCAR-5, 48 h
# SK-MEL-5 = assay: Cytotoxicity against human SK-MEL-5 cells after 48 hrs by sulforhodamine B assay; format: functional; conditions: SK-MEL-5, 48 h
# Malme-3M = assay: Cytotoxicity against human MALME-3M cells after 48 hrs by sulforhodamine B assay; format: functional
# LOX IMVI = assay: Cytotoxicity against human LOXIMVI cells after 48 hrs by sulforhodamine B assay; format: functional
# SF-268 = assay: Cytotoxicity against human SF268 cells after 48 hrs by sulforhodamine B assay; format: functional; conditions: SF-268, 48 h
# HT-29 = assay: Cytotoxicity against human HT-29 cells after 48 hrs by sulforhodamine B assay; format: functional; conditions: HT-29, 48 h
# HCC 2998 = assay: Cytotoxicity against human HCC2998 cells after 48 hrs by sulforhodamine B assay; format: functional; conditions: HCC 2998, 48 h
# A498 [5] = assay: Cell cycle arrest in human A498 cells assessed as accumulation at G2/M phase at 0.5 uM after 24 hrs by propidium iodide staining-based flow cytometry (reference value: 5.39 +/- 0.01%); format: functional
# A498 [6] = assay: Cell cycle arrest in human A498 cells assessed as accumulation at sub-G1 phase at 0.5 uM after 36 hrs by propidium iodide staining-based flow cytometry (reference value: 0.10 +/- 0.07%); format: functional
# A498 [7] = assay: Antitumor activity against human A498 cells xenografted in BALB/cAnN.Cg-Foxn1nu/CrlNarl nude mouse assessed as suppression of tumor growth at 60 mg/kg/day, ip qd administered 5 times a week for 28 days measured every 7 days relative to control; format: functional; conditions: route intraperitoneal, read-out: TGI
# How it was run: (§2)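 Male nude mice (18–20 g, 4–6 weeks) were inoculated subcutaneously with A498 cells, 2 × 10⁶ per mouse in 0.1 mL PBS. Once tumors reached 100 mm³, mice were randomized and given ip doses of 30 or 60 mg/kg, 5 times per week for 4 weeks. Body weight and tumor size were recorded every 7 days over 28 days. Volume = 1/2 ([…]).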
# A498 [8] = assay: Antitumor activity against human A498 cells xenografted in BALB/cAnN.Cg-Foxn1nu/CrlNarl nude mouse assessed as suppression of tumor growth at 30 to 60 mg/kg/day, ip qd; format: functional, organism-based; conditions: TDE = time-dependent effect; how it was run: as §2
# A498 [9] = assay: Antitumor activity against human A498 cells xenografted in ip dosed BALB/cAnN.Cg-Foxn1nu/CrlNarl nude mouse assessed as suppression of tumor growth administered qd for 5 times a week for 28 days measured every 7 days; format: functional, organism-based; how it was run: as §2
# A498 [10] = assay: Induction of apoptosis in human A498 cells assessed as increase in Apaf-1 level at 0.5 uM after 6 to 48 hrs by Western blotting analysis; format: functional, cell-based
# How it was run: (§3)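 A498 cells exposed for 6, 12, 24, 36 or 48 h, then washed in PBS and lysed. Lysates were held on ice for 30 min and spun at 12 000g for 20 min. Supernatant protein was measured by Bradford assay, run on 10% SDS-PAGE and transferred to nitrocellulose. Blots were probed for AIF, Endo G, Apaf-1, cytochrome c, caspase 9 and caspase 3, with β-actin as loading control; n = 3 independent experiments.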
# A498 [11] = assay: Induction of apoptosis in human A498 cells assessed as increase in AIF level at 0.5 uM after 6 to 48 hrs by Western blotting analysis; format: functional, cell-based; how it was run: as §3
# A498 [12] = assay: Induction of apoptosis in human A498 cells assessed as increase in Endo G level at 0.5 uM after 6 to 48 hrs by Western blotting analysis; format: functional, cell-based; how it was run: as §3
# A498 [13] = assay: Induction of apoptosis in human A498 cells assessed as caspase-9 activation at 0.5 uM after 24 hrs by Western blotting analysis; format: functional, cell-based; how it was run: as §3
# A498 [14] = assay: Induction of cell cycle arrest at G2/M phase in human A498 cells assessed as increase in cyclin B1 expression at 0.5 uM after 6 hrs by Western blotting analysis; format: functional, cell-based
# How it was run: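 A498 cells exposed to 0.5 µM for 6, 12, 24, 36 or 48 h, then lysed on ice 30 min and spun 12 000g 20 min. Protein measured by Bradford; 20 µg per lane run on 10% SDS-PAGE, transferred to nitrocellulose, probed for cyclin B1 and CDK1, β-actin as loading control; n = 3 independent experiments.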
# A498 [15] = assay: Cell cycle arrest in human A498 cells assessed as accumulation at G2/M phase at 0.5 uM by propidium iodide staining-based flow cytometry; format: functional; conditions: TDE = time-dependent effect
# HL-60(TB) = assay: Cytotoxicity against human HL-60(TB) cells after 48 hrs by sulforhodamine B assay; format: functional; conditions: HL-60, 48 h
# [16] = read-out: pLC50 (the source's name) (converted)
smiles,measurement,setting,value
OCc1ccc(Cn2c3ccccc3c3oc(CO)cc32)o1,Activity,A498 [1],21.2%
same,Activity,A498 [2],15.6%
same,Activity,A498 [3],12.7%
same,Activity,A498 [4],Active
same,GI50,DU-145,> 100 µM
same,CC50,DU-145; [16],> 100 µM
same,TGI,DU-145; read-out: pTGI,> 100 µM
same,GI50,UO-31,50.1 µM
same,CC50,UO-31; [16],> 100 µM
same,TGI,UO-31; read-out: pTGI,> 100 µM
same,GI50,RXF 393,75.9 µM
same,CC50,RXF 393; [16],> 100 µM
same,TGI,RXF 393; read-out: pTGI,> 100 µM
same,GI50,786-0,50.1 µM
same,CC50,786-0; [16],> 100 µM
same,TGI,786-0; read-out: pTGI,> 100 µM
same,GI50,OVCAR-5,0.331 µM
same,TGI,OVCAR-5; read-out: pTGI (converted),1.2 µM
same,GI50,SK-MEL-5,> 100 µM
same,CC50,SK-MEL-5; [16],> 100 µM
same,TGI,SK-MEL-5; read-out: pTGI,> 100 µM
same,GI50,Malme-3M,> 100 µM
same,CC50,Malme-3M; [16],> 100 µM
same,TGI,Malme-3M; read-out: pTGI,> 100 µM
same,GI50,LOX IMVI,66.1 µM
same,CC50,LOX IMVI; [16],> 100 µM
same,TGI,LOX IMVI; read-out: pTGI,> 100 µM
same,GI50,SF-268,97.7 µM
same,CC50,SF-268; [16],> 100 µM
same,TGI,SF-268; read-out: pTGI,> 100 µM
same,GI50,HT-29,41.7 µM
same,CC50,HT-29; [16],> 100 µM
same,TGI,HT-29; read-out: pTGI,> 100 µM
same,GI50,HCC 2998,> 100 µM
same,CC50,HCC 2998; [16],> 100 µM
same,TGI,HCC 2998; read-out: pTGI,> 100 µM
same,Activity,A498 [5],11.37%
same,Activity,A498 [6],3.16%
same,inhibition in vivo at 60 mg/kg/day,A498 [7],80%
same,Activity,A498 [8],tde
same,Activity,A498 [9],Dose-dependent effect
same,Activity,A498 [10],Active
same,Activity,A498 [11],Active
same,Activity,A498 [12],Active
same,Activity,A498 [13],Active
same,Activity,A498 [14],Active
same,Activity,A498 [15],tde
same,GI50,HL-60(TB),> 100 µM
same,CC50,HL-60(TB); [16],> 100 µM
same,TGI,HL-60(TB); read-out: pTGI,> 100 µM
